Measurements taken from ChEMBL document CHEMBL1275419, “The thymidine-dependent small-colony-variant phenotype is associated with hypermutability and antibiotic resistance in clinical Staphylococcus aureus isolates” (Antimicrob Agents Chemother, 2008).
The source made the active and inactive calls. The rule behind the calls is not given here.

How the values were obtained:
Type in all cases: functional, organism-based
Staphylococcus aureus [1] = experiment: Antibacterial activity against normal-colony variant Staphylococcus aureus derived from cystic fibrosis patient assessed as resistant isolates at 37 degC after 24 hrs by disk diffusion method
Outline: (§1)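 Disk diffusion per CLSI guidelines (fosfomycin per French CA-SFM guidelines). NCV isolates tested on plain Mueller-Hinton agar and incubated 24 h at 37°C. Isolates scored susceptible or resistant per agent.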

Staphylococcus aureus [2] = experiment: Antibacterial activity against normal-colony variant Staphylococcus aureus derived from non cystic fibrosis patient assessed as resistant isolates at 37 degC after 24 hrs by disk diffusion method; outline: as §1
Staphylococcus aureus [3] = experiment: Antibacterial activity against thymidine-dependent small-colony variant Staphylococcus aureus derived from cystic fibrosis patient assessed as resistant isolates at 37 degC after 24 hrs by disk diffusion method
Outline: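 Disk diffusion per CLSI guidelines (fosfomycin per French CA-SFM guidelines). Thymidine-dependent SCVs cannot grow without thymidine, so they were tested on Mueller-Hinton agar with 5% defibrinated sheep blood and incubated 24 h at 37°C. Isolates scored susceptible or resistant per agent.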

Compound	Activity (Staphylococcus aureus [1])	Activity (Staphylococcus aureus [2])	Activity (Staphylococcus aureus [3])
C[C@@H]1O[C@@H]1P(=O)(O)O	Active	Active	inactive
GENTAMICIN	Active	Active	inactive
O=C(O)c1cn(C2CC2)c2cc(N3CCNCC3)c(F)cc2c1=O	Active	Active	inactive
CO[C@H]1/C=C/O[C@@]2(C)Oc3c(C)c(O)c4c(O)c(c(/C=N/N5CCN(C)CC5)c(O)c4c3C2=O)NC(=O)/C(C)=C\C=C\[C@H](C)[C@H](O)[C@@H](C)[C@@H](O)[C@@H](C)[C@H](OC(C)=O)[C@@H]1C	Active	Active	inactive
CC[C@H]1OC(=O)[C@H](C)[C@@H](O[C@H]2C[C@@](C)(OC)[C@@H](O)[C@H](C)O2)[C@H](C)[C@@H](O[C@@H]2O[C@H](C)C[C@H](N(C)C)[C@H]2O)[C@](C)(O)C[C@@H](C)C(=O)[C@H](C)[C@@H](O)[C@]1(C)O	Active	Active	inactive
